Reference: ChEMBL document CHEMBL1123468, “Synthesis and antiviral activity of (E)-5-(2-bromovinyl)uracil and (E)-5-(2-bromovinyl)uridine” (1986)
≈ marks a conversion by molar mass, not a printed value.

Key:
BSC-1 = test: The compound was tested for its antiviral activity against HSV-1 (KOS) virus in BS-C-1A cell line; type: functional, Cercopithecidae; details: Chlorocebus aethiops
Outline: (§1)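 Virus-induced cytopathogenicity in cell culture, scored microscopically. The value is the minimum concentration that cuts viral cytopathogenicity by 50%. Normal cell morphology was also checked microscopically at up to 400 μg/mL.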

E6SM [1] = test: The compound was tested for its antiviral activity against HSV-1 (KOS) virus in E6SM cell line; type: functional; details: Homo sapiens; outline: as §1
E6SM [2] = test: The concentration required to reduce the cytopathogenicity of HSV-1 (KOS) in E6SM cell culture by 50% in presence of 100 ug/mL dThd; type: functional; details: Homo sapiens
Outline: (§2)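 E6SM cells infected with HSV-1 (KOS), with dThd added to the culture medium at the stated concentration. The value is the minimum concentration that reduces viral cytopathogenicity by 50%.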

E6SM [3] = test: The concentration required to reduce the cytopathogenicity of HSV-1 (KOS) in E6SM cell culture by 50% in presence of 100 ug/mL concentrations of 6-aminothymine; type: functional; details: Homo sapiens
Outline: (§3)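 E6SM cells infected with HSV-1 (KOS), with 6-aminothymine or benzylacyclouridine added to the medium at the stated concentration. The value is the minimum concentration that reduces viral cytopathogenicity by 50%.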

E6SM [4] = test: The compound was tested for its antiviral activity against HSV-1 (F) virus in E6SM cell culture; type: functional; details: Homo sapiens; outline: as §1
E6SM [5] = test: The concentration required to reduce the cytopathogenicity of HSV-1 (KOS) in E6SM cell culture by 50% in presence of 50 ug/mL concentrations of benzylacyclouridine; type: functional; details: Homo sapiens
Outline: (§4)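 E6SM cultures were infected with HSV-1 strain KOS. 6-Aminothymine or benzylacyclouridine was present in the medium together with the test compound. The value is the minimum concentration giving 50% reduction of viral cytopathogenicity, scored by the earlier-described cytopathogenicity inhibition procedure.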

E6SM [6] = test: The compound was tested for its antiviral activity against HSV-1 (KOS) virus in E6SM cell culture; type: functional; details: Homo sapiens; outline: as §1
E6SM [7] = test: The compound was tested for its antiviral activity against HSV-1 (McIntyre) virus in E6SM cell culture; type: functional; details: Homo sapiens; outline: as §1
E6SM [8] = test: The compound was tested for its antiviral activity against HSV-2 (196) virus in E6SM cell culture; type: functional; details: Homo sapiens; outline: as §1
E6SM [9] = test: The compound was tested for its antiviral activity against HSV-2 (Lyons) virus in E6SM cell culture; type: functional; details: Homo sapiens; outline: as §1
E6SM [10] = test: The compound was tested for its antiviral activity against TK-HSV-1 (B2006) virus in E6SM cell culture; type: functional; details: Homo sapiens; outline: as §1
E6SM [11] = test: The compound was tested for its antiviral activity against vaccinia virus in E6SM cell culture; type: functional; details: Homo sapiens; outline: as §1
E6SM [12] = test: The compound was tested for its antiviral activity against vesicular stomatitis virus in E6SM cell culture; type: functional; details: Homo sapiens; outline: as §1
E6SM [13] = test: The concentration required to reduce the cytopathogenicity of HSV-1 (KOS) in E6SM cell culture by 50% in absence of dThd; type: functional; details: Homo sapiens; outline: as §2
E6SM [14] = test: The concentration required to reduce the cytopathogenicity of HSV-1 (KOS) in E6SM cell culture by 50% in presence of 1 ug/mL dThd; type: functional; details: Homo sapiens; outline: as §2
E6SM [15] = test: The concentration required to reduce the cytopathogenicity of HSV-1 (KOS) in E6SM cell culture by 50% in presence of 10 ug/mL dThd; type: functional; details: Homo sapiens; outline: as §2
E6SM [16] = test: The concentration required to reduce the cytopathogenicity of HSV-1 (KOS) in E6SM cell culture by 50% in presence of 10 ug/mL concentrations of benzylacyclouridine; type: functional; details: Homo sapiens; outline: as §3
E6SM [17] = test: The concentration required to reduce the cytopathogenicity of HSV-1 (KOS) in E6SM cell culture by 50% in presence of 20 ug/m concentrations of 6-aminothymine; type: functional; details: Homo sapiens; outline: as §3
E6SM [18] = test: The concentration required to reduce the cytopathogenicity of HSV-1 (KOS) in E6SM cell culture by 50% in presence of 3 ug/mL dThd; type: functional; details: Homo sapiens; outline: as §2
E6SM [19] = test: The concentration required to reduce the cytopathogenicity of HSV-1 (KOS) in E6SM cell culture by 50% in presence of 30 ug/mL dThd; type: functional; details: Homo sapiens
Outline: (§5)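 Thymidine (dThd) was added to the E6SM culture medium alongside the test compound, and cells were infected with HSV-1 strain KOS. The endpoint is the minimum inhibitory concentration that reduces viral cytopathogenicity by 50%. The cytopathogenicity inhibition procedure follows the earlier-described method.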

E6SM [20] = test: The concentration required to reduce the cytopathogenicity of HSV-1 (KOS) in E6SM cell culture by 50% in presence of 300 ug/mL dThd; type: functional; details: Homo sapiens; outline: as §5
E6SM [21] = test: The concentration required to reduce the cytopathogenicity of HSV-1 (KOS) in E6SM cell culture by 50% in presence of 4 ug/m concentrations of 6-aminothymine; type: functional; details: Homo sapiens; outline: as §4
E6SM [22] = test: The concentration required to reduce the cytopathogenicity of HSV-1 (KOS) in E6SM cell culture by 50% in presence of absence of concentrations of 6-aminothymine; type: functional; details: Homo sapiens
E1 SM = test: The compound was tested for its antiviral activity against HSV-1 (KOS) virus in E1SM cell line; type: functional, Homo sapiens; outline: as §1
E6SM [23] = test: The concentration required to reduce the cytopathogenicity of HSV-1 (KOS) in E6SM cell culture by 50% in presence of absence of concentrations of benzylacyclouridine; type: functional; details: Homo sapiens
HeLa [24] = test: The concentration required to reduce the cytopathogenicity of HSV-1 (KOS) in HeLa cell culture by 50% in presence of 4 ug/m concentrations of 6-aminothymine; type: functional; details: Homo sapiens
HeLa [25] = test: The concentration required to reduce the cytopathogenicity of HSV-1 (KOS) in HeLa cell culture by 50% in presence of absence concentrations of 6-aminothymine; type: functional; details: Homo sapiens
HeLa [26] = test: The concentration required to reduce the cytopathogenicity of HSV-1 (KOS) in HeLa cell culture by 50% in presence of 100 ug/m concentrations of 6-aminothymine; type: functional; details: Homo sapiens
HeLa [27] = test: The concentration required to reduce the cytopathogenicity of HSV-1 (KOS) in HeLa cell culture by 50% in presence of 20 ug/m concentrations of 6-aminothymine; type: functional; details: Homo sapiens
HEp-2 = test: The compound was tested for its antiviral activity against HSV-1 (KOS) virus in HEp-2M cell line; type: functional; details: Homo sapiens; outline: as §1
HSF (VGS) = test: The compound was tested for its antiviral activity against HSV-1 (KOS) virus in HSF (VGS) cell line; type: functional; details: Homo sapiens; outline: as §1
M21 = test: The compound was tested for its antiviral activity against HSV-1 (KOS) virus in M-21 (GM137) cell line,; type: functional; details: Homo sapiens; outline: as §1
Mo = test: The compound was tested for its antiviral activity against HSV-1 (KOS) virus in MO cell line; type: functional; details: Homo sapiens; outline: as §1
PRK = test: The compound was tested for its antiviral activity against HSV-1 (KOS) virus in PRK cell line; type: functional; details: Oryctolagus cuniculus
Outline: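 Primary rabbit kidney cells infected with HSV-1 (KOS). The value is the minimum concentration that cuts viral cytopathogenicity by 50%. Cytotoxicity was judged as microscopically detectable alteration of cell morphology at up to 400 μg/mL.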

[28] = The concentration required to reduce the cytopathogenicity of HSV-1 (KOS) in PRK cell culture absence concentrations of 6-aminothymine; type: functional; details: Oryctolagus cuniculus
[29] = The concentration required to reduce the cytopathogenicity of HSV-1 (KOS) in PRK cell culture by 50% in presence of 100 ug/mL concentrations of 6-aminothymine; type: functional; details: Oryctolagus cuniculus
Outline: (§6)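 The cells were primary rabbit kidney (PRK) cultures infected with HSV-1 strain KOS, with 6-aminothymine co-present in the medium. The value is the minimum inhibitory concentration that reduces viral cytopathogenicity by 50%, using the previously described cytopathogenicity inhibition method.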

[30] = The concentration required to reduce the cytopathogenicity of HSV-1 (KOS) in PRK cell culture by 50% in presence of 20 ug/mL concentrations of 6-aminothymine; type: functional; details: Oryctolagus cuniculus; outline: as §6
[31] = The concentration required to reduce the cytopathogenicity of HSV-1 (KOS) in PRK cell culture by 50% in presence of 40 ug/mL concentrations of 6-aminothymine; type: functional; details: Oryctolagus cuniculus; outline: as §6
T-21 (LR) = test: The compound was tested for its antiviral activity against HSV-1 (KOS) virus in T-21 (LR) cell line; type: functional; details: Homo sapiens; outline: as §1
Vero = test: The compound was tested for its antiviral activity against HSV-1 (KOS) virus in vero cell line; type: functional; details: Chlorocebus sabaeus; outline: as §1
HeLa [32] = test: The compound was tested for its antiviral activity against HSV-1 (KOS) virus in HeLa cell line; type: functional; details: Homo sapiens; outline: as §1
E6SM [33] = test: The compound was tested for its antiviral activity against HSV-2 (G) virus in E6SM cell culture; type: functional; details: Homo sapiens; outline: as §1
BALB/3T3 = test: The compound was tested for its antiviral activity against HSV-1 (KOS) virus in BALB/3T3 cell line; details: Mus musculus

O=c1[nH]c(=O)n([C@@H]2O[C@H](CO)[C@@H](O)[C@H]2O)cc1/C=C/Br
MIC50 (BSC-1): > 400 µg/mL | MIC50 (E6SM [1]): 4 µg/mL (≈ 11.5 µM) | MIC50 (E6SM [2]): > 400 µg/mL | MIC50 (E6SM [3]): 4 µg/mL | MIC50 (E6SM [4]): 7 µg/mL (≈ 20 µM) | MIC50 (E6SM [5]): 10 µg/mL | MIC50 (E6SM [6]): 4 µg/mL (≈ 11.5 µM) | MIC50 (E6SM [7]): 2 µg/mL (≈ 5.73 µM) | MIC50 (E6SM [8]): > 400 µg/mL | MIC50 (E6SM [9]): > 400 µg/mL | MIC50 (E6SM [10]): > 200 µg/mL | MIC50 (E6SM [11]): > 400 µg/mL | MIC50 (E6SM [12]): > 400 µg/mL | MIC50 (E6SM [13]): 7 µg/mL (≈ 20 µM) | MIC50 (E6SM [14]): 7 µg/mL | MIC50 (E6SM [15]): 70 µg/mL | MIC50 (E6SM [16]): 4 µg/mL | MIC50 (E6SM [17]): 3 µg/mL | MIC50 (E6SM [18]): 4 µg/mL | MIC50 (E6SM [19]): > 400 µg/mL | MIC50 (E6SM [20]): > 400 µg/mL | MIC50 (E6SM [21]): 3 µg/mL | MIC50 (E6SM [22]): 4 µg/mL | MIC50 (E1 SM): 1 µg/mL (≈ 2.86 µM) | MIC50 (E6SM [23]): 4 µg/mL | MIC50 (HeLa [24]): 0.4 µg/mL | MIC50 (HeLa [25]): 0.2 µg/mL | MIC50 (HeLa [26]): 1 µg/mL | MIC50 (HeLa [27]): 0.4 µg/mL | MIC50 (HEp-2): 150 µg/mL (≈ 430 µM) | MIC50 (HSF (VGS)): 1 µg/mL (≈ 2.86 µM) | MIC50 (M21): 4 µg/mL (≈ 11.5 µM) | MIC50 (Mo): > 400 µg/mL | MIC50 (PRK): 7 µg/mL (≈ 20 µM) | MIC50 [28]: 10 µg/mL (≈ 28.6 µM) | MIC50 [29]: 10 µg/mL | MIC50 [30]: 10 µg/mL | MIC50 [31]: 10 µg/mL | MIC50 (T-21 (LR)): 10 µg/mL (≈ 28.6 µM) | MIC50 (Vero): > 400 µg/mL | MIC50 (HeLa [32]): 0.4 µg/mL (≈ 1.15 µM) | MIC50 (E6SM [33]): > 400 µg/mL | MIC50 (BALB/3T3): > 400 µg/mL
